Data as given in article PMC9389373 (RSC Advances, 2022).
pIC50: −log10 of the molar value. Each block holds one molecule with its values, some of them ahead of it.

Experiments:
MCF-7 = test: MTT cytotoxicity assay, MCF-7; type: cell-based; settings: Homo sapiens, MCF7, read-out: IC50, μM MCF-7
Procedure, shortened: (§1)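 Cells came from the National Cancer Institute, Cairo, and were grown in RPMI-1640 with L-glutamine, 10% FBS and 1% penicillin-streptomycin at 37 °C, 5% CO2. Plated in triplicate in 96-well plates (5 × 10^4 cells). Next day, exposed to test compound at 0.01, 0.1, 1, 10 and 100 μM (48 h stated for MDA-MB-231 and MCF-10A). MTT added for 3 h; absorbance read; viability relative to control; IC50 derived.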

PARP-1 = PARP-1 (Homo sapiens, UniProt P09874); test: PARP-1 enzyme inhibition assay; type: biochemical
EGFR = EGFR (Homo sapiens, UniProt P00533); test: EGFR inhibition, ADP-Glo kinase assay; type: biochemical
MDA-MB-231 = test: MTT cytotoxicity assay, MDA-MB-231; type: cell-based; settings: read-out: IC50, μM MDA-MB-231, average of three independent trials
Procedure, shortened: as §1

MDA-MB-231 cells [1] = test: DNA-aided cell cycle analysis by flow cytometry; type: cell-based; settings: 8i at 0.12 μM, 48 h; control 9.83%
MDA-MB-231 cells [2] = test: RT-PCR gene expression of apoptosis-related genes; type: cell-based; settings: 8i at 0.12 μM, 48 h, untreated control = 1
MCF-10A = test: MTT cytotoxicity assay, normal breast cells MCF-10A; type: cell-based; settings: Homo sapiens
Procedure, shortened: as §1

MDA-MB-231 cells [3] = test: Annexin V/PI staining flow cytometry, apoptosis-necrosis assessment; type: cell-based; settings: 8i at 0.12 μM, 48 h
Procedure, shortened: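 MDA-MB-231 cells seeded overnight in 6-well plates (3–5 × 10^5 cells/well), then exposed to test compound for 48 h. Stained 30 min in the dark in Annexin binding buffer (25 mM CaCl2, 1.4 M NaCl, 0.1 M Hepes/NaOH, pH 7.4) with Annexin V-FITC (1:100) and PI (10 μg mL−1). Analysed by flow cytometry: Q1 necrosis, Q2 late apoptosis, Q4 early apoptosis.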

[4] = five concentrations, sigmoidal nonlinear regression

Chain of PARP-1 (P09874 whole entry): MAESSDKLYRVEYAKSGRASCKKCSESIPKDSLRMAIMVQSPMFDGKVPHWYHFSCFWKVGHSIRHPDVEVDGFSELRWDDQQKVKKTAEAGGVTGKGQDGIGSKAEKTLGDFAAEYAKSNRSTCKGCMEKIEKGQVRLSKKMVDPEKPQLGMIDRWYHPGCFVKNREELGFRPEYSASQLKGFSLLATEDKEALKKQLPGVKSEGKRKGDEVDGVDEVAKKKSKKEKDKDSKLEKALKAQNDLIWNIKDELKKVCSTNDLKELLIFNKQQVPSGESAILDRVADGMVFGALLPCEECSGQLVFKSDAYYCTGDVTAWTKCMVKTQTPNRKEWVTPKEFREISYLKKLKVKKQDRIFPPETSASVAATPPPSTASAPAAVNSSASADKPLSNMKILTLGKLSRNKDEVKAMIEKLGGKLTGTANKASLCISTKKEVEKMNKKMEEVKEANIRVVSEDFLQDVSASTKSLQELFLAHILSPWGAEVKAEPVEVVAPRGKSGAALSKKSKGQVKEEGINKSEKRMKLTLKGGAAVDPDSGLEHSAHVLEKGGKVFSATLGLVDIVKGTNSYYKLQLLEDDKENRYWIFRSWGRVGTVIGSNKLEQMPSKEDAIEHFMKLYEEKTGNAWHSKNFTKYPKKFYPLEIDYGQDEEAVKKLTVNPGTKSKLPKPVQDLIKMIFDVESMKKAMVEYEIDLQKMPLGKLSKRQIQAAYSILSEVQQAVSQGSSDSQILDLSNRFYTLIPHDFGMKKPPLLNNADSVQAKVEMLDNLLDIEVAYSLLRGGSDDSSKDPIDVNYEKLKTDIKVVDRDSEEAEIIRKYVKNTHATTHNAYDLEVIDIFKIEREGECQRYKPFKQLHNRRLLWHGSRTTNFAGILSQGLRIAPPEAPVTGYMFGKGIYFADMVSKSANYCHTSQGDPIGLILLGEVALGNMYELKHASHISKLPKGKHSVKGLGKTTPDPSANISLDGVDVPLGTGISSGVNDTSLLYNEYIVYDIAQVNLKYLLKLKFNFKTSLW
Chain of EGFR (P00533 25-1210): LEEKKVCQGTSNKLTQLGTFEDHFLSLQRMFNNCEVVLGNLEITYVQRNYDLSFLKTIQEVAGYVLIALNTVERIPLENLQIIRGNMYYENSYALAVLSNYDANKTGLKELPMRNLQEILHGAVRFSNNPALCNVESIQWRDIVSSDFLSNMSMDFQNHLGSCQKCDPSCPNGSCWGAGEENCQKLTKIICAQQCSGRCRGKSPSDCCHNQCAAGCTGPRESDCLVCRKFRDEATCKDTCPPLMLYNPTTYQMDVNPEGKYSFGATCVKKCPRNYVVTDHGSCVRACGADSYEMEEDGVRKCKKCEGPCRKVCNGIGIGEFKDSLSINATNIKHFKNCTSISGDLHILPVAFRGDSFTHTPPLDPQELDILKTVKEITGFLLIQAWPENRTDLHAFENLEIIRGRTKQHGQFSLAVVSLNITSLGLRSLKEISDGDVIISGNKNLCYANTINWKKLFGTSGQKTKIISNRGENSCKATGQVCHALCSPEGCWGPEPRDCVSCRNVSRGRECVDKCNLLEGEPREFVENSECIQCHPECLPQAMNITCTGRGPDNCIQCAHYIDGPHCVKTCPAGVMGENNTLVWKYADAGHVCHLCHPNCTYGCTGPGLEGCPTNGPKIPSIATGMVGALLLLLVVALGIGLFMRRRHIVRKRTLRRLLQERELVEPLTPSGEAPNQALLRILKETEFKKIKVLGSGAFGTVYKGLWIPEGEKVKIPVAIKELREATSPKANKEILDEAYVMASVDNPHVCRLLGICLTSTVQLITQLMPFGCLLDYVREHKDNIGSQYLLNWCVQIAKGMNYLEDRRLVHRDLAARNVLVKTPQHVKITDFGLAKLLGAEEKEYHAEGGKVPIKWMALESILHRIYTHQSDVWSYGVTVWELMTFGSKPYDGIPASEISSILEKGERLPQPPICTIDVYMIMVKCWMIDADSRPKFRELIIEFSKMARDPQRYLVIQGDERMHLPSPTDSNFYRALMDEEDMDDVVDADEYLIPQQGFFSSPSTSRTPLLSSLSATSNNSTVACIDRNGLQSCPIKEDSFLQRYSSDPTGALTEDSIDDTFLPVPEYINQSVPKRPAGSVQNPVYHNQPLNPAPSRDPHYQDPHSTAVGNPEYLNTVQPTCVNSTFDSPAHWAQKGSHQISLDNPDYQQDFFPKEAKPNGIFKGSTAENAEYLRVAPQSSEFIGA

SMILES: O=C(COc1ccc(C2=Nn3c(Cc4ccccc4)nnc3SC2)cc1)NCCNC(=O)COc1ccc(C2=Nn3c(Cc4ccccc4)nnc3SC2)cc1 [8b, N,N′-(Ethane-1,2-diyl)bis(2-(4-(3-benzyl-7H-[1,2,4]triazolo[3,4-b][1,3,4]thiadiazin-6-yl)phenoxy)acetamide)]
IC50 (MCF-7): 26.1 µM

SMILES: O=C(COc1ccc(C2=Nn3c(nnc3-c3ccccc3)SC2)cc1)NCCCCNC(=O)COc1ccc(C2=Nn3c(nnc3-c3ccccc3)SC2)cc1 [8j, N,N′-(Butane-1,4-diyl)bis(2-(4-(3-phenyl-7H-[1,2,4]triazolo[3,4-b][1,3,4]thiadiazin-6-yl)phenoxy)acetamide)]
IC50 (MCF-7): 14.9 µM

SMILES: O=C(COc1ccc(C2=Nn3c(nnc3-c3ccccc3)SC2)cc1)NCCCNC(=O)COc1ccc(C2=Nn3c(nnc3-c3ccccc3)SC2)cc1 [8e, N,N′-(Propane-1,3-diyl)bis(2-(4-(3-phenyl-7H-[1,2,4]triazolo[3,4-b][1,3,4]thiadiazin-6-yl)phenoxy)acetamide)]
IC50 (MCF-7): 12.7 µM

SMILES: Cc1cc2ncc(-c3ccccc3OCC(=O)NCCCCNC(=O)COc3ccccc3-c3cnc4cc(C)c(C)cc4n3)nc2cc1C [10e, N,N′-(Butane-1,4-diyl)bis(2-(2-(6,7-dimethylquinoxalin-2-yl)phenoxy)acetamide)]
IC50 (MCF-7): 31.2 µM

SMILES: O=C(COc1ccccc1C1=Nn2c(nnc2-c2ccccc2)SC1)NCCCNC(=O)COc1ccccc1C1=Nn2c(nnc2-c2ccccc2)SC1 [8g, N,N′-(Propane-1,3-diyl)bis(2-(2-(3-phenyl-7H-[1,2,4]triazolo[3,4-b][1,3,4]thiadiazin-6-yl)phenoxy)acetamide)]
IC50 (MCF-7): 11.2 µM

pIC50 (PARP-1): 8.16 | pIC50 (EGFR): 7.10
SMILES: O=C(COc1ccccc1C1=Nn2cnnc2SC1)NCCCCNC(=O)COc1ccccc1C1=Nn2cnnc2SC1 [8l, N,N′-(Butane-1,4-diyl)bis(2-(2-(7H-[1,2,4]triazolo[3,4-b][1,3,4]thiadiazin-6-yl)phenoxy)-acetamide)]
IC50 (MCF-7): 5.31 µM

SMILES: Cc1nnc2n1N=C(c1ccc(OCC(=O)NCCCNC(=O)COc3ccc(C4=Nn5c(C)nnc5SC4)cc3)cc1)CS2 [8f, N,N′-(Propane-1,3-diyl)bis(2-(4-(3-methyl-7H-[1,2,4]triazolo[3,4-b][1,3,4]thiadiazin-6-yl)phenoxy)acetamide)]
IC50 (MCF-7): 7.12 µM

pIC50 (PARP-1): 7.70 | IC50, nM PARP-1 (PARP-1; [4]): poor inhibitory activities | pIC50 (EGFR): 6.91 | IC50, nM EGFR (EGFR; [4]): poor inhibitory activities
SMILES: Cc1nnc2n1N=C(c1ccccc1OCC(=O)NCCNC(=O)COc1ccccc1C1=Nn3c(C)nnc3SC1)CS2 [8d, N,N′-(Ethane-1,2-diyl)bis(2-(2-(3-methyl-7H-[1,2,4]triazolo[3,4-b][1,3,4]thiadiazin-6-yl)phenoxy)acetamide)]
IC50 (MDA-MB-231): 0.421 µM | IC50 (MCF-7): 2.14 µM

SMILES: O=C(COc1ccccc1C1=Nn2c(nnc2-c2ccccc2)SC1)NCCNC(=O)COc1ccccc1C1=Nn2c(nnc2-c2ccccc2)SC1 [8c, N,N′-(Ethane-1,2-diyl)bis(2-(2-(3-phenyl-7H-[1,2,4]triazolo[3,4-b][1,3,4]thiadiazin-6-yl)phenoxy)acetamide)]
IC50 (MCF-7): 16.1 µM

SMILES: O=C(COc1ccccc1C1=Nn2c(nnc2-c2ccccc2)SC1)NCCCCNC(=O)COc1ccccc1C1=Nn2c(nnc2-c2ccccc2)SC1 [8k, N,N′-(Butane-1,4-diyl)bis(2-(2-(3-phenyl-7H-[1,2,4]triazolo[3,4-b][1,3,4]thiadiazin-6-yl)phenoxy)acetamide)]
IC50 (MCF-7): 13.1 µM

SMILES: O=C(COc1ccc(-c2cnc3ccccc3n2)cc1)NCCNC(=O)COc1ccc(-c2cnc3ccccc3n2)cc1 [10a, N,N′-(Ethane-1,2-diyl)bis(2-(4-(quinoxalin-2-yl)phenoxy)acetamide)]
IC50 (MDA-MB-231): ≥ 50 µM | IC50 (MCF-7): 32 µM

SMILES: O=C(COc1ccc(C2=Nn3c(nnc3-c3ccccc3)SC2)cc1)NCCNC(=O)COc1ccc(C2=Nn3c(nnc3-c3ccccc3)SC2)cc1 [8a, N,N′-(Ethane-1,2-diyl)bis(2-(4-(3-phenyl-7H-[1,2,4]triazolo[3,4-b][1,3,4]thiadiazin-6-yl)phenoxy)acetamide)]
IC50 (MCF-7): ≥ 50 µM

SMILES: O=C(COc1ccccc1C1=Nn2c(Cc3ccccc3)nnc2SC1)NCCCNC(=O)COc1ccccc1C1=Nn2c(Cc3ccccc3)nnc2SC1 [8h, N,N′-(Propane-1,3-diyl)bis(2-(2-(3-benzyl-7H-[1,2,4]triazolo[3,4-b][1,3,4]thiadiazin-6-yl)phenoxy)acetamide)]
IC50 (MDA-MB-231): ≥ 50 µM | IC50 (MCF-7): 21.1 µM

SMILES: C#Cc1cccc(Nc2ncnc3cc(OCCOC)c(OCCOC)cc23)c1 [Erlotinib, reference compound]
IC50 (MCF-7): 0.32 µM

SMILES: O=C(COc1ccc(-c2cnc3ccccc3n2)cc1)NCCCNC(=O)COc1ccc(-c2cnc3ccccc3n2)cc1 [10d, N,N′-(Propane-1,3-diyl)bis(2-(4-(quinoxalin-2-yl)phenoxy)acetamide)]
IC50 (MDA-MB-231): ≥ 50 µM | IC50 (MCF-7): 23.2 µM

SMILES: Cc1cc2ncc(-c3ccc(OCC(=O)NCCNC(=O)COc4ccc(-c5cnc6cc(C)c(C)cc6n5)cc4)cc3)nc2cc1C [10b, N,N′-(Ethane-1,2-diyl)bis(2-(4-(6,7-dimethylquinoxalin-2-yl)phenoxy)acetamide)]
IC50 (MCF-7): ≥ 50 µM

SMILES: Cc1nnc2n1N=C(c1ccccc1OCC(=O)NCCCNC(=O)COc1ccccc1C1=Nn3c(C)nnc3SC1)CS2 [8i, N,N′-(Propane-1,3-diyl)bis(2-(2-(3-methyl-7H-[1,2,4]triazolo[3,4-b][1,3,4]thiadiazin-6-yl)phenoxy)acetamide)]
cell population at G2/M (MDA-MB-231 cells [1]): 24.04% | Bcl-2 gene level, fold change (MDA-MB-231 cells [2]; decrease): 0.35 fold | Bax gene level, fold change (MDA-MB-231 cells [2]; increase): 4.46 fold | P53 gene level, fold change (MDA-MB-231 cells [2]; increase): 4.8 fold | caspase-3 gene level, fold change (MDA-MB-231 cells [2]; increase): 3.9 fold | caspase-8 gene level, fold change (MDA-MB-231 cells [2]; increase): 6.36 fold | caspase-9 gene level, fold change (MDA-MB-231 cells [2]; increase): 2.9 fold | pIC50 (MCF-10A; 48 h, read-out: IC50 MCF-10A): 4.28 | inhibition at 100 µM (MCF-10A; read-out: cell inhibition): ~90% | necrosis, fold compared to control (MDA-MB-231 cells [3]): 3.14 fold | total apoptosis, fold compared to control (MDA-MB-231 cells [3]): 38 fold | late apoptosis (Q2) (MDA-MB-231 cells [3]; control 0.18%): 19.51% | early apoptosis (Q4) (MDA-MB-231 cells [3]; control 0.63%): 11.23% | total apoptotic cell death (MDA-MB-231 cells [3]; control 0.81%): 30.74% | necrosis (Q1) (MDA-MB-231 cells [3]; control 1.3%): 4.08% | IC50 (MCF-7): 1.31 µM | pIC50 (EGFR): 7.19

SMILES: O=C(COc1ccccc1-c1cnc2ccccc2n1)NCCNC(=O)COc1ccccc1-c1cnc2ccccc2n1 [10c, N,N′-(Ethane-1,2-diyl)bis(2-(2-(quinoxalin-2-yl)phenoxy)acetamide)]
IC50 (MCF-7): 7.61 µM
